Assay results as given in ChEMBL document CHEMBL2440017, “Discovery of a potent, selective, and orally bioavailable histamine H3 receptor antagonist SAR110068 for the treatment of sleep-wake disorders” (Bioorg Med Chem Lett, 2013).
Activity calls are given as the source filed them. The calls are words filed in the database; no cut-off is given here.

What was measured:
[1] = Elimination half life in OF1 mouse brain at 10 mg/kg, po; format: ADME, organism-based; parameters: dose 10 mg/kg, route oral; conditions: read-out: beta t1/2 (converted)
Outline: (§1)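 Oral gavage at 10 mg/kg to male OF1 mice (vehicle 5% DMSO/0.5% MC/0.2% Tween80, 1.0 mg/mL) or male Sprague-Dawley rats (vehicle 0.5% MC/0.2% Tween80, 1.0 mg/mL). Plasma and brain exposure and half-life determined.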

[2] = test system: Cynomolgus monkey; test: Cardiotoxicity in cynomolgus monkey assessed as PR, QRS, QTc interval at 10 mg/kg, iv; format: toxicity, organism-based, Macaca fascicularis; parameters: dose 10 mg/kg, route intravenous; conditions: in vivo
Outline: (§2)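 Anaesthetized cynomolgus monkeys dosed 10 mg/kg i.v. Arterial blood pressure, heart rate and ECG (PR, QRS, QTc intervals) monitored. Plasma drug sampled at 5, 15 and 30 min post-dose.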

[3] = test system: Mus musculus; test: Autonomic toxicity in mouse at 10 to 30 mg/kg, po; format: organism-based; parameters: dose 10-30 mg/kg, route oral; conditions: in vivo
Outline: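 Acute oral behavioural safety evaluation in grouped mice at 0, 10 and 30 mg/kg p.o. Animals scored for behavioural, neurologic and autonomic signs.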

[4] = test system: Cynomolgus monkey; test: Cardiotoxicity in cynomolgus monkey assessed as blood arterial pressure and heart rate at 10 mg/kg, iv; format: toxicity, organism-based, Macaca fascicularis; parameters: dose 10 mg/kg, route intravenous; conditions: in vivo; outline: as §2
[5] = Biotransformation in human microsomes; format: ADME, Microsome; conditions: read-out: Activity
Outline: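 Percentage biotransformation measured in human liver microsomes in vitro.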

[6] = biological target: Voltage-gated inwardly rectifying potassium channel KCNH2 (Homo sapiens, UniProt Q12809); test: Inhibition of human ERG expressed in CHO cells by patch-clamp technique; format: cell-based
Outline: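 hERG current recorded by whole-cell patch clamp in CHO cells stably transfected with the human ERG gene.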

[7] = AUC (0 to infinity) in Sprague-Dawley rat brain at 2 mg/kg, iv; format: ADME, organism-based; parameters: dose 2 mg/kg, route intravenous, time infinity
Outline: (§3)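 Male OF1 mice or male Sprague-Dawley rats, single 2 mg/kg i.v. dose. Mouse vehicle 50% 1-methyl-2-pyrrolidinone in saline at 1.0 mg/mL; rat vehicle saline at 0.5 mg/mL. Plasma and brain levels followed over time; AUC0-inf, t1/2 and clearance derived from exposure. Brain/plasma ratio uses i.v. AUC0-inf.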

[8] = Metabolic stability in dog microsomes; format: ADME, Canis lupus familiaris, Microsome
Outline: (§4)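 Percentage biotransformation measured in vitro in liver microsomes of each species.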

[9] = Metabolic stability in mouse microsomes; format: ADME, Microsome; outline: as §4
[10] = Drug degradation in DMSO after 48 hrs at room temperature; format: physicochemical; conditions: read-out: Drug degradation
Outline: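 Compound kept 48 h at room temperature in water, aqueous solutions of pH 1.0–7.4, DMSO, or GI-tract simulation medium. Percent degradation measured.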

[11] = AUC (0 to infinity) in Sprague-Dawley rat plasma at 10 mg/kg, po; format: ADME, organism-based; parameters: time infinity, dose 10 mg/kg, route oral; outline: as §1
[12] = Genotoxicity in micronucleus (unknown origin) at 5 to 950 ug/ml
Outline: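 Ames II and micronucleus tests, Ames over 3–1000 µg/mL and MNT over 5–950 µg/mL. Each run with and without metabolic activation by human liver microsome preparations.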

[13] = test system: Mus musculus; test: Toxicity in mouse assessed as behavioral side effect at 30 mg/kg, po; format: organism-based; parameters: dose 30 mg/kg, route oral; conditions: in vivo
Outline: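 Group acute oral behavioral safety study in mice at 30 mg/kg p.o., scored for behavioral side effects.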

[14] = AUC (0 to infinity) in OF1 mouse plasma at 2 mg/kg, iv; format: ADME, organism-based; parameters: dose 2 mg/kg, route intravenous, time infinity; outline: as §3
[15] = test system: Plasma; test: Metabolic stability in rabbit plasma; format: ADME, cell-free, Oryctolagus cuniculus
Outline: (§5)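 Compound stability measured in plasma of each species in vitro.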

[16] = biological target: CYP3A4 (Homo sapiens, UniProt P08684); test: Inhibition of CYP3A4 (unknown origin) at 0.5 uM; format: ADME
[17] = organism: Homo sapiens; test: Inhibition of sigma 2 receptor (unknown origin) at 10 uM
Outline: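 CEREP selectivity panel: percent inhibition of control specific binding at 10 µM.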

[18] = biological target: Cytochrome P450 2D6 (Homo sapiens, UniProt P10635); test: Inhibition of CYP2D6 (unknown origin); format: ADME
[19] = Metabolic stability in rat microsomes; format: ADME, Microsome; outline: as §4
[20] = test system: Plasma; test: Metabolic stability in monkey plasma; format: ADME, cell-free, Macaca mulatta; conditions: rhesus monkey; outline: as §5
[21] = Elimination half life in Sprague-Dawley rat plasma at 10 mg/kg, po; format: ADME, organism-based; parameters: dose 10 mg/kg, route oral; conditions: read-out: beta t1/2 (converted); outline: as §1
[22] = test system: Plasma; test: Clearance in Sprague-Dawley rat plasma at 2 mg/kg, iv; format: ADME, organism-based; parameters: dose 2 mg/kg, route intravenous; conditions: in vivo; outline: as §3
[23] = AUC (0 to infinity) in Sprague-Dawley rat plasma at 2 mg/kg, iv; format: ADME, organism-based; parameters: time infinity, dose 2 mg/kg, route intravenous; outline: as §3
[24] = Plasma concentration in cynomolgus monkey at 30 mg/kg, iv after 15 mins; format: ADME, organism-based, Macaca fascicularis; parameters: dose 30 mg/kg, route intravenous
[25] = test system: Mus musculus; test: Neurologic toxicity in mouse at 10 to 30 mg/kg, po; format: organism-based; parameters: dose 10-30 mg/kg, route oral; conditions: in vivo
Outline: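 Acute oral behavioral safety evaluation in mice. Oral doses were 0, 10 and 30 mg/kg. Behavioral, neurologic and autonomic signs were scored.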

[26] = Elimination half life in OF1 mouse plasma at 2 mg/kg, iv; format: ADME, organism-based; parameters: dose 2 mg/kg, route intravenous; conditions: read-out: beta t1/2 (converted); outline: as §3
[27] = Oral bioavailability in OF1 mouse plasma at 10 mg/kg; format: ADME, organism-based
Outline: (§6)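 Male OF1 mice received 2 mg/kg i.v. (1.0 mg/mL in 50% 1-methyl-2-pyrrolidinone/saline) or 10 mg/kg p.o. (1.0 mg/mL in 5% DMSO/0.5% MC/0.2% Tween80). Plasma and brain AUC0-inf were measured, and the B/P ratio was calculated from i.v. AUC0-inf.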

[28] = test system: Plasma; test: Metabolic stability in dog plasma; format: ADME, cell-free, Canis lupus familiaris; outline: as §5
[29] = test system: Plasma; test: Metabolic stability in mouse plasma; format: ADME, cell-free; outline: as §5
[30] = test system: Rattus norvegicus; test: Awakening activity in rat assessed as increased wakefulness at 3 to 10 mg/kg, po; format: functional, organism-based
Outline: (§7)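 Rats given compound orally at 3 or 10 mg/kg, or reference drugs i.p. or p.o. at 10 mg/kg. EEG recorded during the light phase and scored as wakefulness, slow wave sleep and REM sleep. Time-course analysis of the effects.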

[31] = Ratio of AUC (0 to infinity) in OF1 mouse brain to AUC (0 to infinity) in OF1 mouse plasma at 2 mg/kg, iv; format: ADME, organism-based; parameters: dose 2 mg/kg, route intravenous; conditions: read-out: Ratio AUC; outline: as §6
[32] = AUC in OF1 mouse plasma at 10 mg/kg, po; format: ADME, organism-based; parameters: dose 10 mg/kg, route oral; outline: as §1
[33] = test system: Hepatocyte; test: Clearance in human hepatocytes; format: ADME, cell-based
Outline: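 Human hepatocytes in vitro, n = 4 preparations. Metabolic clearance expressed per 10^6 hepatocytes per hour. Also tested at a lower 0.5 concentration to check for concentration dependence.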

[34] = Elimination half life in OF1 mouse plasma at 10 mg/kg, po; format: ADME, organism-based; parameters: dose 10 mg/kg, route oral; conditions: read-out: beta t1/2 (converted); outline: as §1
[35] = test system: Plasma; test: Metabolic stability in human plasma; format: ADME, cell-free; outline: as §5
[36] = test system: Rattus norvegicus; test: Awakening activity in rat assessed as decrease in slow wave and REM sleep at 3 to 10 mg/kg, po; format: functional, organism-based; outline: as §7
[37] = test system: Rattus norvegicus; test: Awakening activity in rat assessed as increased wakefulness at 3 to 10 mg/kg, po after 4 hrs; format: functional, organism-based; outline: as §7
[38] = test system: Plasma; test: Metabolic stability in sheep plasma; format: ADME, cell-free, Ovis aries; outline: as §5
[39] = biological target: Histamine receptor H3 (Macaca mulatta, UniProt Q865E1); test: Displacement of [3H]N-alpha-methylhistamine from rhesus monkey histamine H3 receptor expressed in CHO cells; format: cell-based
Outline: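 Membranes from CHO cells stably expressing rhesus monkey H3 receptor. Competition binding against [3H]N-α-methylhistamine; Ki values are means of three or more determinations.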

[40] = AUC in Sprague-Dawley rat brain at 10 mg/kg, po; format: ADME, organism-based; parameters: dose 10 mg/kg, route oral; outline: as §1
[41] = Activation of p-glycoprotein (unknown origin); conditions: human

Chain of Voltage-gated inwardly rectifying potassium channel KCNH2 (Q12809 whole entry): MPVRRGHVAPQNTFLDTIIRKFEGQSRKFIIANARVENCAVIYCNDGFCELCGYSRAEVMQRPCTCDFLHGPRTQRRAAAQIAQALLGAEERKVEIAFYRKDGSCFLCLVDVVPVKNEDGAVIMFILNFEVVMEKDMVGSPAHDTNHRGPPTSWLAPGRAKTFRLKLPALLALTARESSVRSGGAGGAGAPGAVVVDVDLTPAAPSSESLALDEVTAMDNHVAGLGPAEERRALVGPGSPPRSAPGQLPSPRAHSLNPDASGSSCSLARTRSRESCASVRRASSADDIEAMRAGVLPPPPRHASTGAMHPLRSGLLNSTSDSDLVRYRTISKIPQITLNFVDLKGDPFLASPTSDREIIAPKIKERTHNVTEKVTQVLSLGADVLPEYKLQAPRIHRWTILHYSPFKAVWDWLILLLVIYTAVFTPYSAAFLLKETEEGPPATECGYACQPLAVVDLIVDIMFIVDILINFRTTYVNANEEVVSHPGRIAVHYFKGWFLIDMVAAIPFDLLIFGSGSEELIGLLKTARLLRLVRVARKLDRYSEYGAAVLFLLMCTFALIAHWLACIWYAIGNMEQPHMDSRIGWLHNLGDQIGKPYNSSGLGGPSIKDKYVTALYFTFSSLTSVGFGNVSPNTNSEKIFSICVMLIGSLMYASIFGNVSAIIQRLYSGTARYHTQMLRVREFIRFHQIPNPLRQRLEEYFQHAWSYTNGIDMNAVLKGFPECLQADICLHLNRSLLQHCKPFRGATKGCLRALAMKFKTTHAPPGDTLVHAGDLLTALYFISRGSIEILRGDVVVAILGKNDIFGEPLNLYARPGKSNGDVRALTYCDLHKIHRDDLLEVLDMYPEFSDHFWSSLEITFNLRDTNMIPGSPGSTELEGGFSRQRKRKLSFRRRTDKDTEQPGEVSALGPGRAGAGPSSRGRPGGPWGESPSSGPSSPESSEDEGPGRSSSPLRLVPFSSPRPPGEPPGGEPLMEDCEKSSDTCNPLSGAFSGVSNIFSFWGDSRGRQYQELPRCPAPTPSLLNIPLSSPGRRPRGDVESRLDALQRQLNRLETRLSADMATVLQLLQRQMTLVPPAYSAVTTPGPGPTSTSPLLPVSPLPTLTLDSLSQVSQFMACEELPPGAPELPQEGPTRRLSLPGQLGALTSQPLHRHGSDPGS
Chain of Cytochrome P450 2D6 (P10635 whole entry): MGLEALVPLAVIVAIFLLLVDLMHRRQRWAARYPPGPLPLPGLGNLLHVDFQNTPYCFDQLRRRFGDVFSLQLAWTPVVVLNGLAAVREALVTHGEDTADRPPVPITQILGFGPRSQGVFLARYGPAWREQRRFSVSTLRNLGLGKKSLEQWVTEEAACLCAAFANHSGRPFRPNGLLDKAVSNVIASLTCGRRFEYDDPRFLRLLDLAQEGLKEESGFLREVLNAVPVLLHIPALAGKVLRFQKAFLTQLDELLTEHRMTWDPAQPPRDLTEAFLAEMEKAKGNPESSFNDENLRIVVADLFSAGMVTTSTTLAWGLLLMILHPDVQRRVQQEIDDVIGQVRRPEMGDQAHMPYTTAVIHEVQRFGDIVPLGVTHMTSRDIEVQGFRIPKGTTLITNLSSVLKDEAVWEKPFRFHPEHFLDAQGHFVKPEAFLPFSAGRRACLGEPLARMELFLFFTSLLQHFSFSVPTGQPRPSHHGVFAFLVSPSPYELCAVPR
Chain of Histamine receptor H3 (Q865E1 whole entry): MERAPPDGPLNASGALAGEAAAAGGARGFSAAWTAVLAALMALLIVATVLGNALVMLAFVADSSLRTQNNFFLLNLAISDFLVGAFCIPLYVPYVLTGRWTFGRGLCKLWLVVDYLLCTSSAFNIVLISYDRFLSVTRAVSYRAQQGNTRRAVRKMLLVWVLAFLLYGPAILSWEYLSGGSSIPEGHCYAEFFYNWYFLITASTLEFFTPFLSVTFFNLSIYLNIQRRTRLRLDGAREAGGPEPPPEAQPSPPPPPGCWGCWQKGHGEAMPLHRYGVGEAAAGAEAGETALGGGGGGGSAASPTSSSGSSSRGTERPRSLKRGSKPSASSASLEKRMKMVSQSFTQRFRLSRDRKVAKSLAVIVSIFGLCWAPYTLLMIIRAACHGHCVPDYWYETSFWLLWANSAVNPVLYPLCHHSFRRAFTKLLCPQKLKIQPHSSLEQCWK
Chain of CYP3A4 (P08684 whole entry): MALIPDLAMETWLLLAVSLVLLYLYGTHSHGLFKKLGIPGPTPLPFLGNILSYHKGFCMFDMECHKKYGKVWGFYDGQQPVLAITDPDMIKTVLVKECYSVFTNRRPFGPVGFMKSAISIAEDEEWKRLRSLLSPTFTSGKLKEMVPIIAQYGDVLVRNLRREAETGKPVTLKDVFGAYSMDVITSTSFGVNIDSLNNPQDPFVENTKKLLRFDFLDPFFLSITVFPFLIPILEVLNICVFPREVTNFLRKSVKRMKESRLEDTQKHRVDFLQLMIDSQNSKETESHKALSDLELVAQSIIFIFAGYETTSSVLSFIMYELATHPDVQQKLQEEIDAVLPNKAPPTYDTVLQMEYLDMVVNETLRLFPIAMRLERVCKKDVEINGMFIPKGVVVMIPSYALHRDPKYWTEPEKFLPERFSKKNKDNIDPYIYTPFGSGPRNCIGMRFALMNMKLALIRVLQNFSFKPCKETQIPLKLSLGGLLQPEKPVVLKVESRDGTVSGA

## Cc1cc(N2CC[C@H](N3CCC[C@@H]3C)C2)ccc1NC(=O)C1CCOCC1
[1]
  half-life: 1.9 h
[2]
  Activity: Non-toxic
[3]
  Activity: Non-toxic
[4]
  Activity: Non-toxic
[5]
  metabolised: < 5%
[6]
  IC50: 18.9 µM
[7]
  AUC(0-inf): 700 ng·h/mL
[8]
  Stability: Stable
[9]
  Stability: Stable
[10]
  degraded at 48 h: < 2%
[11]
  AUC(0-inf): 8400 ng·h/mL
[12]
  Activity: Non-toxic
[13]
  Activity: Non-toxic
[14]
  AUC(0-inf): 1100 ng·h/mL
[15]
  Stability: Stable
[16]
  inhibition at 0.5 µM: 49%
[17]
  inhibition: 53%
[18]
  inhibition (INH): Active
[19]
  Stability: Stable
[20]
  Stability: Stable
[21]
  half-life: 3 h
[22]
  clearance: 16.7 mL/min/kg
[23]
  AUC(0-inf): 2100 ng·h/mL
[24]
  concentration at 0.25 h: 11 µM
[25]
  Activity: Non-toxic
[26]
  half-life: 3.6 h
[27]
  bioavailability: 58%
[28]
  Stability: Stable
[29]
  Stability: Stable
[30]
  Activity: Active
[31]
  Kp: 0.35
[32]
  AUC: 3200 ng·h/mL
[33]
  CLH: 0.031 mL/h
[34]
  half-life: 2.3 h
[35]
  Stability: Stable
[36]
  Activity: Active
[37]
  Activity: Active
[38]
  Stability: Stable
[39]
  Ki: 0.00097 µM
[40]
  AUC: 4200 ng·h/mL
[41]
  Activity: Not Active
